According to ChEMBL document CHEMBL1667863, “Amino-benzosuberone: a novel warhead for selective inhibition of human aminopeptidase-N/CD13” (Bioorg Med Chem, 2011):
Where a name gives a salt, the structure may show the parent alone. Calls of active or inactive are those of the source. No cut-off for these calls is given here.

Assays:
[1] = target: T1, Leukotriene A-4 hydrolase (Homo sapiens, UniProt P09960); experiment: Inhibition of aminopeptidase activity of human leukotriene A4 hydrolase by Dixon plot analysis
T1 sequence (P09960 whole entry): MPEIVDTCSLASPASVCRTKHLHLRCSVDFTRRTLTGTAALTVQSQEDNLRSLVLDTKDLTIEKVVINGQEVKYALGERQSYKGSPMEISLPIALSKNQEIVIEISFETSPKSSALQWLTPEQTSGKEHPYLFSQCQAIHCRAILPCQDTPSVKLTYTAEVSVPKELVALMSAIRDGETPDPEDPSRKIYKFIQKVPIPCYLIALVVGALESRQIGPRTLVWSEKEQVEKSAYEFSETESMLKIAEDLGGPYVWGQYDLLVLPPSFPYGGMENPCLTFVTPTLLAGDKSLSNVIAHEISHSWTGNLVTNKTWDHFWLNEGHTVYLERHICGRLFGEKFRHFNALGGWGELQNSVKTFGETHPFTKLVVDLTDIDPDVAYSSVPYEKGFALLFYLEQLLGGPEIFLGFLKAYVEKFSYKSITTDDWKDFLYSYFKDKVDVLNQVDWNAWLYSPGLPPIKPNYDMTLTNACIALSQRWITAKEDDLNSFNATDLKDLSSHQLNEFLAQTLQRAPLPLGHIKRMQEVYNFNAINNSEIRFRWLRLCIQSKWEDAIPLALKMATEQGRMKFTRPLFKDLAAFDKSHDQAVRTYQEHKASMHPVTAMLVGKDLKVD
Method in brief: (§1)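 Compounds tested as racemates; IC50 obtained from Dixon plots, with substrate set at the Km of each enzyme.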

Aminopeptidase N = Aminopeptidase N (Homo sapiens, UniProt P15144); experiment: Inhibition of human aminopeptidase N by Dixon plot analysis
Chain of Aminopeptidase N (P15144 whole entry): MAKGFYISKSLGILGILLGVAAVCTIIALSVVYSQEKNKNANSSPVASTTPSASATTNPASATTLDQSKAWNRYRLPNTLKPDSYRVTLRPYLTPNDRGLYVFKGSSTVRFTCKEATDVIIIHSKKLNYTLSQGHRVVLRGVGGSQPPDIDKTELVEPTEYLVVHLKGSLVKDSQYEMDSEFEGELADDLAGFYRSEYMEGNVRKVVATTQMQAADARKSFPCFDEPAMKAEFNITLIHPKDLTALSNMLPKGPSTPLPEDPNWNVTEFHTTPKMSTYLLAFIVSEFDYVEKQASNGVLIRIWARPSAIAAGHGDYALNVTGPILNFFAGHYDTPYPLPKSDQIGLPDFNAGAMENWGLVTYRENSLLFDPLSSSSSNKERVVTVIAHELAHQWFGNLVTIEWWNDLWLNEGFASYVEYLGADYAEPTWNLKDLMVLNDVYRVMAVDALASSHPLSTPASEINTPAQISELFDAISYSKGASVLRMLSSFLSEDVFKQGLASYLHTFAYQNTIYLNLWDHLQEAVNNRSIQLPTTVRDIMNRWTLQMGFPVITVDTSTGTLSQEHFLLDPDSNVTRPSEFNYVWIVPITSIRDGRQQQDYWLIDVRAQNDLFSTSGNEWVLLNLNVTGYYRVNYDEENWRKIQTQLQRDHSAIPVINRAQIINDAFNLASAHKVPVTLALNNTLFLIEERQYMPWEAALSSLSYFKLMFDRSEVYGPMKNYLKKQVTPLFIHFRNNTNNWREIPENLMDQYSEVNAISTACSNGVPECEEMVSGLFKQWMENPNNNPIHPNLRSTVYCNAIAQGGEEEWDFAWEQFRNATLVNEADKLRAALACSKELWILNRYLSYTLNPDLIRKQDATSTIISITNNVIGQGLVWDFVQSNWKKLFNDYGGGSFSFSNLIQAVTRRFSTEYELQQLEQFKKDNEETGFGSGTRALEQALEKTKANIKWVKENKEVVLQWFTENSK

Cytosol aminopeptidase = target: T2, Cytosol aminopeptidase (Bos taurus, UniProt P00727); experiment: Inhibition of bovine lens cytosolic leucine aminopeptidase by Dixon plot analysis; set-up: species or system Lens of camera-type eye; method in brief: as §1
T2 sequence (P00727 whole entry): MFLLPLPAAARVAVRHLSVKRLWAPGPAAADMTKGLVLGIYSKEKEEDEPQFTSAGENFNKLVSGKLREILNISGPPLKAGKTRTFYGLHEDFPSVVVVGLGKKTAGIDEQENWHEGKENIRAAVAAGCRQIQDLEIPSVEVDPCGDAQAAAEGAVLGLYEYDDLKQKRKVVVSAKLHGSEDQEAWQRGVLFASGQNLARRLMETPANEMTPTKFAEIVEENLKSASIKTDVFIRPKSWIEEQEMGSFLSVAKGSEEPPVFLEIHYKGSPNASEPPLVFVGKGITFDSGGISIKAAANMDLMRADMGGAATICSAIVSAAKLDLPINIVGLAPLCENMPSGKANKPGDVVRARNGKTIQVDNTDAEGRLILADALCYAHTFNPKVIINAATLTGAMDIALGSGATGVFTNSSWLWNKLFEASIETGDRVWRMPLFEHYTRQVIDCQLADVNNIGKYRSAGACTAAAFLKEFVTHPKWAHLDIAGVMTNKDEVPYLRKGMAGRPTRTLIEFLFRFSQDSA

[2] = Inhibition of Aeromonas proteolytica aminopeptidase by Dixon plot analysis; set-up: species or system Vibrio proteolyticus; method in brief: as §1
[3] = target: T3, Aminopeptidase N (Sus scrofa) (UniProt P15145); experiment: Inhibition of porcine kidney aminopeptidase N at 2 uM after 1 hr
T3 sequence (whole entry): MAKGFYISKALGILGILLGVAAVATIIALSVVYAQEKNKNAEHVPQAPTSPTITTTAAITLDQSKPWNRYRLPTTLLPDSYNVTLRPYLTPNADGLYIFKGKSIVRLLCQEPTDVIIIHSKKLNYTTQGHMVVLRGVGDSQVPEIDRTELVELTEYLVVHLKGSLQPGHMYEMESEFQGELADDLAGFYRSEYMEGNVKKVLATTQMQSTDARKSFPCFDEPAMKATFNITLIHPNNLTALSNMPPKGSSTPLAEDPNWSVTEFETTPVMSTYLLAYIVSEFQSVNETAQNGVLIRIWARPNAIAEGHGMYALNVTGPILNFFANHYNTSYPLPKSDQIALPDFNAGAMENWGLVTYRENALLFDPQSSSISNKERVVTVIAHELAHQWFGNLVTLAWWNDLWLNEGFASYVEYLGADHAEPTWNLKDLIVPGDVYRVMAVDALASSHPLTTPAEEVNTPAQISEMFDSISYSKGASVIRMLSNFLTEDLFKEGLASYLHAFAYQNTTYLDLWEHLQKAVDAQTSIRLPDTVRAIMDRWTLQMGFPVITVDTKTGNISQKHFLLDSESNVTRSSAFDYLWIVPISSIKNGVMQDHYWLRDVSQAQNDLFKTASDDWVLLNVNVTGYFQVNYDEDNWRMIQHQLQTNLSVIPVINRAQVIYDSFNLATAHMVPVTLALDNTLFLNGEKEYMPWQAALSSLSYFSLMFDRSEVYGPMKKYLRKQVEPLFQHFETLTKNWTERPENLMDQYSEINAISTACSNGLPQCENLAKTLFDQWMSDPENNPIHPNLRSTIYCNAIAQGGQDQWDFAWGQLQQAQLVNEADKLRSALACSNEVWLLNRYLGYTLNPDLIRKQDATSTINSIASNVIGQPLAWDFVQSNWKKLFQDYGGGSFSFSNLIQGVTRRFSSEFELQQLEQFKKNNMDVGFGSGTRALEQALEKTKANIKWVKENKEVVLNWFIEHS
Method in brief: (§2)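 Porcine kidney APN (3 milliunits, added to start the reaction) in 20 mM Tris-HCl pH 7.5 at 25 °C; substrate leucine-para-nitroanilide 0.2 mM; para-nitroaniline release followed at 405 nm for up to 10 h; inhibitor at 2 µM; velocities compared with a no-inhibitor control.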

[4] = target: T3, Aminopeptidase N (Sus scrofa); experiment: Inhibition of porcine kidney aminopeptidase N at 2 uM after 8 hrs; method in brief: as §2
[5] = Chemical stability of the compound; format: physicochemical

Row | IC50 [1] [µM] | IC50 (Aminopeptidase N) [µM] | IC50 (Cytosol aminopeptidase) [µM] | IC50 [2] [µM] | inhibition [3] [%] | Structure (SMILES) | inhibition [4] | Stability [5] | Ki (Aminopeptidase N) [µM]
1 | > 1000 | 110 | > 1000 | 15 | – | NC1CCc2ccccc2C/C1=N/O (configuration not stated) | – | – | –
2 | > 1000 | – | – | 130 | 60 | NC1Cc2ccccc2CC1=O (configuration not stated) | inactive | – | –
3 | – | 310 | > 100 | 350 | – | NC1CCCCCC1=O (configuration not stated) [2-AMINOCYCLOHEPTANONE HYDROCHLORIDE] | – | – | –
4 | – | – | – | 0.0016 | – | CC(C)C[C@H](NC(=O)[C@@H](O)[C@H](N)Cc1ccccc1)C(=O)O [UBENIMEX] | – | – | –
5 | – | – | > 1000 | > 1000 | – | N[C@H]1CCc2ccccc2C[C@H]1O (relative stereo) | – | – | –
6 | > 1000 | – | > 1000 | 150 | – | NC1C(=O)Cc2ccccc21 (configuration not stated) | – | – | –
7 | > 1000 | > 1000 | > 1000 | > 1000 | – | NC1Cc2ccccc2CCC1=O (configuration not stated) | – | – | –

Row | Structure (SMILES) | IC50 [1] [µM] | IC50 (Aminopeptidase N) [µM] | IC50 (Cytosol aminopeptidase) [µM] | IC50 [2] [µM] | inhibition [3] [%] | inhibition [4] | Stability [5] | Ki (Aminopeptidase N) [µM]
8 | Cl.NC1CCc2ccccc2CC1=O (configuration not stated) | > 1000 | – | > 1000 | 900 | – | 60% | Stable | 1
